This is a sample that favours compounds with a hit; in the whole collection about 2.5% have one here.
Insulin prom up: MIN6 insulin promoter up-regulation; MIN6 insulin promoter-GFP reporter, high-content imaging; hits give high values; z-score at 5 µM; hit rate 0.3% among 190,000; AID 1625;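 active = z-score above 3 at 5 µM with at least 500 cells counted in the well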
NPY2 pot ag: potentiators or agonists of human neuropeptide Y receptor Y2. P49146. cells expressing NPY-Y2, potentiator/agonist read-out. activation, % at 3.6 µM. hit rate 0.45% among 220,000. AID 1359; in the data active = activation above about 27%;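 note: cells stimulated with NPY near EC25 plus isoproterenol at EC100; 0% = vehicle plus submaximal agonist and 100% = vehicle plus saturating agonist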
NPY Y1 blocker: antagonists of human neuropeptide Y receptor Y1; P25929; HEK293-CNG Y1 cells, membrane potential fluorescence; NPY at EC95, then isoproterenol; inhibition, % at 3.6 µM; hit rate 1% among 200,000; AID 1040;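 active = inhibition above the campaign mean inhibition of all tested compounds plus 3 SD, cut at about 20% in these data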;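 note: 0% = DMSO wells given NPY plus isoproterenol and 100% = isoproterenol alone without NPY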
Target sequence (P25929 whole entry, looked up): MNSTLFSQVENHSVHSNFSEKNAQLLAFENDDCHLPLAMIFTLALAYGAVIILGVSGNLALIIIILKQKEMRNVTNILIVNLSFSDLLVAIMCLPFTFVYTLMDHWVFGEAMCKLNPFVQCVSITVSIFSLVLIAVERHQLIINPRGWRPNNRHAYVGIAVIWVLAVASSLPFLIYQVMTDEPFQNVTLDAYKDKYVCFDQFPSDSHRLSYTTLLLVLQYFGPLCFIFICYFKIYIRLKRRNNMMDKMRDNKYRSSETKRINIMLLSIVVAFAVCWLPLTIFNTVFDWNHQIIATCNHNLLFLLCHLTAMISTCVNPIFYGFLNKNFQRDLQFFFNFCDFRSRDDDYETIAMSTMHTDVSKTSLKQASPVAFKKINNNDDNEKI
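Test system – HEK293 Y1/CNG channel cell line · Also added – NPY agonist 25 nM, then isoproterenol 1 µM plus Ro 20-1724 25 µM · Compound dosing – one concentration, 3.6 µM, in 0.4% DMSO · Schedule – compound incubation 1 h at room temperature, readout 45 min post-stimulation · Technique – fluorescence, membrane potential probe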
Insulin prom inh: TRM-6 insulin promoter activity inhibition | hit rate 0.9% among 130,000 | inhibition, % at 2 µM | TRM-6 cells (human fetal islet line), insulin promoter-eGFP reporter, imaging; reporter expression induced with tamoxifen;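 active = inhibition above the mean plus 3 SD, with well images judged a real hit on visual review, cut at about 60% in these data, passing the limit was not always enough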
NPY-Y1 PAM-ag: potentiates or activates human NPY-Y1 receptor. activation, % at 3.6 µM. AID 1304. NPY-Y1 expressing cells, potentiator/agonist activation. hit rate 0.37% among 220,000; in the data active = activation above about 33%, passing the limit was not always enough;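 note: cells stimulated with NPY at EC10 then isoproterenol at EC100; 0% = low agonist plus stimulus and 100% = saturating agonist plus stimulus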
NPY Y2 blocker: antagonists of human neuropeptide Y receptor Y2; P49146; NPY-Y2 expressing cells, antagonist mode; inhibition, % at 2.7 µM; hit rate 0.99% among 140,000; AID 793; in the data active = inhibition above about 17%;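 note: 0% = vehicle with agonist challenge and 100% = reference antagonist with challenge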
* = called active by the depositor.

CCC(=O)Nc1ccc(-c2cc3ccccc3oc2=O)cc1 was read as Insulin prom up -0.42, NPY2 pot ag -18.0, NPY Y1 blocker -0.8 and NPY-Y1 PAM-ag 22.8.
CCSc1nnc(NC(=O)C(C)(C)C)s1 was read as Insulin prom up -0.34, NPY2 pot ag 6.7, NPY Y1 blocker 6.0, Insulin prom inh 77.4*, NPY-Y1 PAM-ag 2.6 and NPY Y2 blocker -0.6.
O=S(=O)(c1ccc(Cl)cc1)n1c(Cc2ccccc2)nc2ccccc21 was read as Insulin prom up -0.26, NPY2 pot ag -2.9, NPY Y1 blocker 5.5, Insulin prom inh 40.7, NPY-Y1 PAM-ag -4.4 and NPY Y2 blocker 0.1.
For CCCC(=O)NCCc1cc2cc(C)c(C)cc2[nH]c1=O the results were Insulin prom up 0.12, NPY2 pot ag -5.9, NPY Y1 blocker 4.8, Insulin prom inh 85.7*, NPY-Y1 PAM-ag -2.4 and NPY Y2 blocker 2.4.
`Cc1csc(NC(=O)CSc2ncnc3c2cnn3-c2ccccc2Cl)n1` gave Insulin prom up 0.99, NPY2 pot ag 1.2, NPY Y1 blocker -1.8, Insulin prom inh 27.8, NPY-Y1 PAM-ag 1.5 and NPY Y2 blocker -1.9.
Screening FC(F)(F)c1ccccc1CN1CCN(C2CCCCCC2)CC1 returned Insulin prom up -0.1, NPY2 pot ag -7.9, NPY Y1 blocker 23.2*, Insulin prom inh 0.0, NPY-Y1 PAM-ag -7.3 and NPY Y2 blocker 21.9*.
`O=C1CC(=C(c2ccccc2)c2ccccc2)C(=O)N1CCCN1CCN(c2cccc(Cl)c2)CC1` gave NPY2 pot ag 62.5*, NPY Y1 blocker -0.9, Insulin prom inh 5.7, NPY-Y1 PAM-ag 75.4* and NPY Y2 blocker 1.4.
COCCN(CC(=O)NC1CCCCC1)C(=O)CSc1nc2ccccc2o1 was read as Insulin prom up 0.57, NPY2 pot ag -11.0, NPY Y1 blocker 3.9, Insulin prom inh 18.9, NPY-Y1 PAM-ag -4.2 and NPY Y2 blocker 0.9.
Screening CCOc1ccccc1N1CCN(C2=C(NS(=O)(=O)c3cccs3)C(=O)c3ccccc3C2=O)CC1 returned Insulin prom up -0.18, NPY2 pot ag 42.8*, NPY Y1 blocker -14.2, Insulin prom inh 15.6, NPY-Y1 PAM-ag 50.3* and NPY Y2 blocker -11.8.
Cc1ccc(CO/N=C/C2=C(Cl)c3ccccc3CC2)cc1 was read as Insulin prom up -0.05, NPY2 pot ag 6.2, NPY Y1 blocker 0.7, Insulin prom inh 78.6*, NPY-Y1 PAM-ag -3.2 and NPY Y2 blocker 5.3.
Cc1ccc(CN2CC(C(=O)Nc3ccc(F)c([N+](=O)[O-])c3)CC2=O)cc1 (configuration not stated) was read as Insulin prom up 0.97, NPY2 pot ag 69.9*, NPY Y1 blocker -10.2, Insulin prom inh 28.6 and NPY-Y1 PAM-ag 81.2*.
For CCOC(=O)c1cnc2ccc(OCC)cc2c1NCc1ccccc1OC the results were Insulin prom up 0.36, NPY2 pot ag -23.7, NPY Y1 blocker 27.3*, Insulin prom inh 16.2, NPY-Y1 PAM-ag -60.4 and NPY Y2 blocker 49.4*.
`O=C(/C=C/c1ccc(Cl)cc1)NC(=S)NN1CCCCC1c1cccnc1` (configuration not stated) gave NPY2 pot ag -5.7, NPY Y1 blocker 1.9, Insulin prom inh -46.9, NPY-Y1 PAM-ag -33.6 and NPY Y2 blocker 39.9*.
`COc1ccc(OC)c(-n2c(SCC(=O)N3CCc4ccccc43)nc3c(c2=O)SCC3)c1` gave Insulin prom up -0.05, NPY2 pot ag -9.4, NPY Y1 blocker 4.9, Insulin prom inh 70.0*, NPY-Y1 PAM-ag -2.1 and NPY Y2 blocker 2.8.
Cc1ccc(C(=O)Nc2ccccc2-c2ccccc2)cc1S(=O)(=O)Nc1cccc(C)c1C was read as Insulin prom up -0.05, NPY2 pot ag -24.5, NPY Y1 blocker 3.7, NPY-Y1 PAM-ag -4.4 and NPY Y2 blocker 15.4.
Screening O/N=C/c1cc(Cl)ccc1OCc1cccc2ccccc12 returned Insulin prom up -0.33, NPY2 pot ag -20.1, NPY Y1 blocker 8.1, Insulin prom inh 26.7, NPY-Y1 PAM-ag -42.3 and NPY Y2 blocker 5.0.
Screening COc1ccc2c(c1OC)C(=O)N1c3ccccc3C(=O)N(c3ccc(F)cc3)C21 (configuration not stated) returned Insulin prom up -0.08, NPY2 pot ag -8.0, NPY Y1 blocker 52.0*, Insulin prom inh -68.6, NPY-Y1 PAM-ag -13.6 and NPY Y2 blocker 15.6.
For O=C(C1CN(S(=O)(=O)c2ccccc2)CCN1S(=O)(=O)c1ccccc1)N1CCCCCC1 (configuration not stated) the results were Insulin prom up 1.05, NPY2 pot ag 2.0, NPY Y1 blocker -7.0, Insulin prom inh 100.0*, NPY-Y1 PAM-ag 3.0 and NPY Y2 blocker 3.5.
Cc1cccc2c(=O)c(C(=O)N3CCCCCC3)c[nH]c12 was read as Insulin prom up 0.19, NPY2 pot ag -38.9, NPY Y1 blocker 20.8*, Insulin prom inh 44.4, NPY-Y1 PAM-ag -77.2 and NPY Y2 blocker 21.6*.
For CC(C)CC(NC(=O)OC(C)(C)C)c1cn([C@@H](Cc2ccc(O)cc2)C(=O)N2CCN(C(=O)OC(C)(C)C)CC2)nn1 (some centres not stated) the results were Insulin prom up -0.22, NPY2 pot ag -23.1, NPY Y1 blocker -2.1 and NPY-Y1 PAM-ag 11.2.
CCCn1nnnc1SCC(=O)N1CCOCC1 was read as Insulin prom up -0.14, NPY2 pot ag -12.0, NPY Y1 blocker 5.5, Insulin prom inh 83.3*, NPY-Y1 PAM-ag 22.2 and NPY Y2 blocker -0.2.
For CC(=O)NC(c1ccc(Cl)cc1)c1c(O)ccc2ccc(O)cc12 (configuration not stated) the results were Insulin prom up 10.6*, NPY2 pot ag 26.0, NPY Y1 blocker -6.9 and NPY-Y1 PAM-ag 25.8.
`CCCNc1ncccc1C(N)=O` gave Insulin prom up -0.5, NPY2 pot ag 10.2, NPY Y1 blocker 2.1, Insulin prom inh 60.6*, NPY-Y1 PAM-ag -5.0 and NPY Y2 blocker -0.1.
O=C(c1c[nH]c2ccc(F)cc2c1=O)N1CCCCCC1 was read as NPY2 pot ag 4.7, NPY Y1 blocker 2.0, Insulin prom inh 52.6, NPY-Y1 PAM-ag -7.3 and NPY Y2 blocker -1.1.
`Clc1ccc(-c2csc(N3CCOCC3)n2)cc1` gave Insulin prom up -0.08, NPY2 pot ag 1.7, NPY Y1 blocker 2.4, Insulin prom inh 72.7* and NPY-Y1 PAM-ag 7.2.
For O=C(CN1C(=O)NC2(CCCC2)C1=O)N1CCc2ccccc2C1 the results were Insulin prom up 1, NPY2 pot ag 19.1, NPY Y1 blocker -3.0 and NPY-Y1 PAM-ag 1.5.
For O=c1[nH]nc(Cc2ccc(Cl)cc2Cl)c2ccccc12 the results were NPY2 pot ag 12.1, NPY Y1 blocker 8.2, Insulin prom inh -54.3, NPY-Y1 PAM-ag 5.0 and NPY Y2 blocker 9.2.
Cc1sc(N)nc1C12CC3CC(CC(C3)C1)C2 was read as Insulin prom up 1.25, NPY2 pot ag 35.3*, NPY Y1 blocker -11.1 and NPY-Y1 PAM-ag 46.7*.
